Laboratory results published in PMC9169238 (RSC Advances, 2022).

Tests used:
Assay type in all cases: cell-based
[1] = test system: A549 – Homo sapiens lung carcinoma; test: MTT cytotoxicity assay, A549; settings: A549, 24 h, read-out: IC50 values (μM) A549
Summary of the method: (§1)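 Test compound at 1 to 100 μM for 24 h. MTT (0.5 mg mL−1) added for 3 h, formazan dissolved in DMSO, absorbance read. Run in triplicate; IC50 calculated.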

[2] = test system: Hep G2 – Homo sapiens hepatocellular carcinoma; test: MTT cytotoxicity assay, HepG2; settings: HepG2, 24 h, read-out: IC50 values (μM) HEPG2
Summary of the method: as §1

[3] = test system: DU145 – Homo sapiens prostrate carcinoma; test: MTT cytotoxicity assay, DU145; settings: DU-145, 24 h, read-out: IC50 values (μM) DU145
Summary of the method: as §1

[4] = test system: B16-F10 – Mus musculus mouse skin melanoma; test: MTT cytotoxicity assay, B16-F10; settings: B16-F10, 24 h, read-out: IC50 values (μM) B16-F10
Summary of the method: as §1

[5] = test system: CHO-K1 – Cricetulus griseus chinese hamster ovary cells; test: MTT cytotoxicity assay, non-cancerous CHO-K1; settings: CHO-K1, 24 h, read-out: IC50 values (μM) CHO

Compound | IC50 [1] [µM] | IC50 [2] [µM] | IC50 [3] [µM] | IC50 [4] [µM] | IC50 [5] [µM]
O=C(Nc1ccccc1)c1ccccc1-n1c(=O)[nH]c2ccccc2c1=O [Compound 3a, 2-(2,4-dioxo-1,2-dihydroquinazolin-3(4H)-yl)-N-phenylbenzamide] | 29.4 ± 0.45 | 8.73 ± 0.02 | 14.83 ± 0.13 | 39.51 ± 0.13 | 
COc1ccc(NC(=O)c2ccccc2-n2c(=O)[nH]c3ccccc3c2=O)cc1 [Compound 3b, 2-(2,4-dioxo-1,2-dihydroquinazolin-3(4H)-yl)-N-(4-methoxyphenyl)benzamide] | 19.5 ± 0.25 | 23.3 ± 0.52 | 11.56 ± 0.06 | 24.8 ± 0.7 | 
Cc1ccc(NC(=O)c2ccccc2-n2c(=O)[nH]c3ccccc3c2=O)cc1 [Compound 3c, 2-(2,4-dioxo-1,2-dihydroquinazolin-3(4H)-yl)-N-(p-tolyl)benzamide] | 15.2 ± 0.7 | 5.33 ± 0.12 | 11.49 ± 0.04 | 17.9 ± 0.17 | 
O=C(Nc1ccc(Br)cc1)c1ccccc1-n1c(=O)[nH]c2ccccc2c1=O [Compound 3e, N-(4-Bromophenyl)-2-(2,4-dioxo-1,2-dihydroquinazolin-3(4H)-yl)benzamide] | 11.7 ± 0.14 | 9.48 ± 0.05 | 12.05 ± 0.02 | 14.67 ± 0.05 | 69.4 ± 5.17
CCCCNC(=O)c1cc(Cl)ccc1-n1c(=O)[nH]c2ccccc2c1=O [Compound 3g, N-Butyl-5-chloro-2-(2,4-dioxo-1,2-dihydroquinazolin-3(4H)-yl)benzamide] | 30.4 ± 5.52 | 15.3 ± 0.78 | 18.65 ± 0.08 | 20.5 ± 0.91 | 
CCNC(=O)c1ccccc1-n1c(=O)[nH]c2ccccc2c1=O [Compound 3h, 2-(2,4-Dioxo-1,2-dihydroquinazolin-3(4H)-yl)-N-ethylbenzamide] | 34.8 ± 4.65 | 16.7 ± 1.72 | 10.44 ± 0.02 | 27.1 ± 0.68 | 94.2 ± 2.44
COc1ccc(NC(=O)c2ccccc2-n2c(=O)[nH]c3ccc(F)cc3c2=O)cc1 [Compound 3j, 2-(6-Fluoro-2,4-dioxo-1,2-dihydroquinazolin-3(4H)-yl)-N-(4-methoxyphenyl)benzamide] | 30.4 ± 1.35 | 8.74 ± 0.34 | 12.3 ± 0.17 | 34.3 ± 1.55 | 
O=C(Nc1ccc(F)cc1)c1ccccc1-n1c(=O)[nH]c2ccc(F)cc2c1=O [Compound 3k, 2-(6-Fluoro-2,4-dioxo-1,2-dihydroquinazolin-3(4H)-yl)-N-(4-fluorophenyl)benzamide] | 17.2 ± 0.41 | 28.7 ± 0.92 | 11.59 ± 0.06 | 30 ± 0.42 | 
O=C(Nc1ccc(Br)cc1)c1ccccc1-n1c(=O)[nH]c2ccc(F)cc2c1=O [Compound 3l, N-(4-Bromophenyl)-2-(6-fluoro-2,4-dioxo-1,2-dihydroquinazolin-3(4H)-yl)benzamide] | 17.4 ± 0.18 | 7.77 ± 0.02 | 12.63 ± 0.08 | 28.5 ± 0.31 | 51.5 ± 2.74
CCNC(=O)c1ccccc1-n1c(=O)[nH]c2ccc(F)cc2c1=O [Compound 3m, N-Ethyl-2-(6-fluoro-2,4-dioxo-1,2-dihydroquinazolin-3(4H)-yl)benzamide] | 26.3 ± 1.32 | 20.2 ± 0.31 | 19.39 ± 0.14 | 41.4 ± 0.81 | 88 ± 3.56
O=C(Nc1ccccc1)c1ccccc1-n1c(=O)[nH]c2ccc(Cl)cc2c1=O [Compound 3n, 2-(6-Chloro-2,4-dioxo-1,2-dihydroquinazolin-3(4H)-yl)-N-phenylbenzamide] | 14.7 ± 0.18 | 12.3 ± 0.26 | 10.4 ± 0.13 | 14.83 ± 0.01 | 73.9 ± 2.81
O=C(Nc1ccc(F)cc1)c1ccccc1-n1c(=O)[nH]c2ccc(Cl)cc2c1=O [Compound 3o, 2-(6-Chloro-2,4-dioxo-1,2-dihydroquinazolin-3(4H)-yl)-N-(4-fluorophenyl)benzamide] | 26.3 ± 1.03 | 3.02 ± 0.06 | 5.17 ± 0.07 | 16.03 ± 0.06 | 74.5 ± 9.44
CCNC(=O)c1ccccc1-n1c(=O)[nH]c2ccc(Cl)cc2c1=O [Compound 3p, 2-(6-Chloro-2,4-dioxo-1,2-dihydroquinazolin-3(4H)-yl)-N-ethylbenzamide] | 22.8 ± 0.71 | 33.9 ± 0.71 | 13.02 ± 0.03 | 31.67 ± 0.14 | 
CCCCNC(=O)c1cc(Cl)ccc1-n1c(=O)[nH]c2ccc(Cl)cc2c1=O [Compound 3q, N-Butyl-5-chloro-2-(6-chloro-2,4-dioxo-1,2-dihydroquinazolin-3(4H)-yl)benzamide] | 28.7 ± 1.38 | 8.51 ± 0.2 | 9.37 ± 0.03 | 36.46 ± 0.1 | 
O=C(Nc1ccccc1)c1ccccc1-n1c(=O)[nH]c2ccc([N+](=O)[O-])cc2c1=O [Compound 3r, 2-(6-Nitro-2,4-dioxo-1,2-dihydroquinazolin-3(4H)-yl)-N-phenylbenzamide] | 16.7 ± 0.3 | 16 ± 0.51 | 15.59 ± 0.07 | 33.13 ± 0.12 | 
O=c1[nH]cc(F)c(=O)[nH]1 [Compound 5FU, 5-fluorouracil, reference compound] | 29.6 ± 1.64 | 23 ± 0.27 | 16.32 ± 0.02 | 7.55 ± 0.01 | 
COc1cccc2c1C(=O)c1c(O)c3c(c(O)c1C2=O)C[C@@](O)(C(=O)CO)C[C@@H]3O[C@H]1C[C@H](N)[C@H](O)[C@H](C)O1 [Doxorubicin, doxorubicin, reference compound] | 0.55 ± 0.16 | 0.72 ± 0.012 | 0.363 ± 0.01 | 0.7 ± 0.56 | 
